Measurements reported in ChEMBL document CHEMBL1142988 (J Med Chem, 2007).
The source made the active and inactive calls. No cut-off for these calls is given here.

Assays:
[1] = biological target: Metabotropic glutamate receptor 1 (Rattus norvegicus) (UniProt P23385); assay: Antagonist activity at mGlu1 receptor assessed as inhibition of DHPG-induced depolarization of neonatal rat motoneurons at 10 uM; type: functional
[2] = Antagonist activity at human recombinant GLUK6/GLUK2 expressed in HEK293 cells assessed as inhibition of glutamate-stimulated calcium influx by FLIPR assay; type: functional, cell-based
[3] = biological target: Glutamate receptor ionotropic, kainate 1 (Homo sapiens) (UniProt P39086); assay: Antagonist activity at human recombinant GLUK5/GLUK2 expressed in HEK293 cells assessed as inhibition of glutamate-stimulated calcium influx by FLIPR assay; type: functional, cell-based
[4] = biological target: Metabotropic glutamate receptor 5 (Rattus norvegicus) (UniProt P31424); assay: Antagonist activity at mGlu5 receptor assessed as inhibition of DHPG-induced depolarization of neonatal rat spinal cord motoneurons at 10 uM; type: functional
Glutamate receptor 2 = Glutamate receptor 2 (Homo sapiens, UniProt P42262); assay: Antagonist activity at human recombinant GLUA2-AMPA receptor expressed in HEK293 cells assessed as inhibition of glutamate-stimulated calcium influx by FLIPR assay; type: functional, cell-based
[5] = biological target: Glutamate receptor ionotropic, kainate 1 (Homo sapiens) (UniProt P39086); assay: Antagonist activity at human recombinant GLUK5 receptor expressed in HEK293 cells assessed as inhibition of glutamate-stimulated calcium influx by FLIPR assay; type: functional, cell-based
Method in brief: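 Human GLUK5(Q) cells (Bmax of [3H]kainate binding 1.7 pmol/mg) loaded with calcium dye and read on FLIPR. Kb derived from IC50 by Cheng-Prusoff. Mean ± SEM, n = 3.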

[6] = biological target: Glutamate receptor ionotropic, kainate 1 (Rattus norvegicus, UniProt P22756); assay: Activity at native GLUK5 kainate receptor assessed as antagonism of kainite-induced depolarization of neonatal non-anaesthetised rat dorsal root fibres
[7] = biological target: T1, Glutamate NMDA receptor (Rattus norvegicus) (UniProt P35439+Q00959+Q00960+Q00961+Q62645+Q8VHN2+Q9R1M7); assay: Antagonist activity at NMDA receptor assessed as inhibition of NMDA-induced depolarization of neonatal rat spinal cord motoneurons at 10 uM; type: functional
[8] = Antagonist activity at native AMPA receptor assessed as fDR-VRP reduction of neonatal rat spinal cord motorneurones; type: functional
Method in brief: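 Neonatal (1-5-day-old, non-anaesthetized) rat hemisected spinal cord. Concentration-response curves for antagonist (5 min applications) on the fast component of the dorsal root-evoked ventral root potential, with 2 mM MgSO4 and 50 µM (R)-AP5 (30 min preincubation) to block NMDA receptors; mean ± SEM, n = 3.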

[9] = biological target: Glutamate receptor ionotropic, kainate 2 (Homo sapiens, UniProt Q13002); assay: Antagonist activity at human recombinant GLUK6 expressed in HEK293 cells assessed as inhibition of glutamate-stimulated calcium influx by FLIPR assay; type: functional, cell-based
[10] = Activity at native AMPA receptor assessed as antagonism of (S)-5-fluoriwillardiine-induced depolarization of neonatal rat spinal cord motorneurones; type: functional
[11] = Antagonist activity at human recombinant GLUK6/GLUK2 expressed in HEK293 cells assessed as inhibition of glutamate-stimulated calcium influx at 100 uM by FLIPR assay; type: functional
[12] = Antagonist activity at human recombinant GLUK5/GLUK6 expressed in HEK293 cells assessed as inhibition of glutamate-stimulated calcium influx by FLIPR assay; type: functional, cell-based
[13] = biological target: T1, Glutamate NMDA receptor (Rattus norvegicus); assay: Antagonist activity at NMDA receptor assessed as inhibition of NMDA-induced depolarization of neonatal rat spinal cord motoneurons at 1 uM; type: functional
[14] = biological target: Metabotropic glutamate receptor 5 (Rattus norvegicus) (UniProt P31424); assay: Antagonist activity at mGlu5 receptor assessed as inhibition of DHPG-induced depolarization of neonatal rat spinal cord motoneurons at 1 uM; type: functional
[15] = biological target: Metabotropic glutamate receptor 1 (Rattus norvegicus) (UniProt P23385); assay: Antagonist activity at mGlu1 receptor assessed as inhibition of DHPG-induced depolarization of neonatal rat spinal cord motoneurons at 1 uM; type: functional

Chain of Glutamate receptor ionotropic, kainate 2 (Q13002 whole entry): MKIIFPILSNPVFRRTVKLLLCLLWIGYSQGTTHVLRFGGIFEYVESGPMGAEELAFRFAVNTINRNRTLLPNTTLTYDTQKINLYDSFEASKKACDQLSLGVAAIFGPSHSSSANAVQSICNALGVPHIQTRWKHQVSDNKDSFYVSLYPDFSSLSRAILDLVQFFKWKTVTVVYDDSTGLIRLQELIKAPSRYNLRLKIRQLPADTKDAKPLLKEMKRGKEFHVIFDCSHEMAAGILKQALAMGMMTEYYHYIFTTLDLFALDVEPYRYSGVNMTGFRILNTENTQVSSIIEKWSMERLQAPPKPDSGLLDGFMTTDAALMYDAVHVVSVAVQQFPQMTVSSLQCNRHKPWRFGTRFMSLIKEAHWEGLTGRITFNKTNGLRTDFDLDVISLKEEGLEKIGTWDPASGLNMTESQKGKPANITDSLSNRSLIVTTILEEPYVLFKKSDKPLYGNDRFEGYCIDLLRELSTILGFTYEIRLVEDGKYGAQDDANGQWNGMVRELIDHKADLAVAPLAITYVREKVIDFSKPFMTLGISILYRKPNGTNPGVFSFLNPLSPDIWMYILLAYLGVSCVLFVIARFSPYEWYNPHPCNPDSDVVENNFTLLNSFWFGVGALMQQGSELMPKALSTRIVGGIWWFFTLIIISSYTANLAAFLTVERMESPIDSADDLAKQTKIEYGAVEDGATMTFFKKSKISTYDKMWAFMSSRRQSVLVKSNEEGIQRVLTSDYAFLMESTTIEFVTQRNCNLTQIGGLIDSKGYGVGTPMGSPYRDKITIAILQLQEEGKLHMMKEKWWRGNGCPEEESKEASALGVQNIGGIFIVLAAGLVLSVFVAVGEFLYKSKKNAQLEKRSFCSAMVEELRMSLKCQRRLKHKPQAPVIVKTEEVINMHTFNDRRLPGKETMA
Chain of Glutamate receptor 2 (P42262 whole entry): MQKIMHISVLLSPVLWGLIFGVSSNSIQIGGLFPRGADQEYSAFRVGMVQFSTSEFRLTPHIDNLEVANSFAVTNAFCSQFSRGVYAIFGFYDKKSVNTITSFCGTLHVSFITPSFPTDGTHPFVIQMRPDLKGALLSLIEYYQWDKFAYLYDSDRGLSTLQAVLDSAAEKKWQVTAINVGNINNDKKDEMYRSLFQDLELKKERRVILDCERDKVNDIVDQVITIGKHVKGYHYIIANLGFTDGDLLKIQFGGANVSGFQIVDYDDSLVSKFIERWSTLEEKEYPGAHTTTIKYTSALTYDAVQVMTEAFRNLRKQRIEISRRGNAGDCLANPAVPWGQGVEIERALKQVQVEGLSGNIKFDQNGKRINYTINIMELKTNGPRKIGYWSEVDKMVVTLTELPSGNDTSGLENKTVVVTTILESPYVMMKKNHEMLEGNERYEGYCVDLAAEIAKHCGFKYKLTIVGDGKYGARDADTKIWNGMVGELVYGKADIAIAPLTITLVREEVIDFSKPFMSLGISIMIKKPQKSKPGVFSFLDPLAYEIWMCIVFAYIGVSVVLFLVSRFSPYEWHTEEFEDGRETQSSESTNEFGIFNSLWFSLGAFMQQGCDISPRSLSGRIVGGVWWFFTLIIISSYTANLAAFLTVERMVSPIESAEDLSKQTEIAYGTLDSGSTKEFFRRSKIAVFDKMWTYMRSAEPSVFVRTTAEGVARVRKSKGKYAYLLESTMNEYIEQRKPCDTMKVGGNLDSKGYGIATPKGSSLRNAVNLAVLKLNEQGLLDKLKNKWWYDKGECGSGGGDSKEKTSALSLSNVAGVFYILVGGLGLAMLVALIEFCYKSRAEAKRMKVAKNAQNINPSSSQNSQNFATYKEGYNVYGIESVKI
Chain of Glutamate receptor ionotropic, kainate 1 (P22756 whole entry): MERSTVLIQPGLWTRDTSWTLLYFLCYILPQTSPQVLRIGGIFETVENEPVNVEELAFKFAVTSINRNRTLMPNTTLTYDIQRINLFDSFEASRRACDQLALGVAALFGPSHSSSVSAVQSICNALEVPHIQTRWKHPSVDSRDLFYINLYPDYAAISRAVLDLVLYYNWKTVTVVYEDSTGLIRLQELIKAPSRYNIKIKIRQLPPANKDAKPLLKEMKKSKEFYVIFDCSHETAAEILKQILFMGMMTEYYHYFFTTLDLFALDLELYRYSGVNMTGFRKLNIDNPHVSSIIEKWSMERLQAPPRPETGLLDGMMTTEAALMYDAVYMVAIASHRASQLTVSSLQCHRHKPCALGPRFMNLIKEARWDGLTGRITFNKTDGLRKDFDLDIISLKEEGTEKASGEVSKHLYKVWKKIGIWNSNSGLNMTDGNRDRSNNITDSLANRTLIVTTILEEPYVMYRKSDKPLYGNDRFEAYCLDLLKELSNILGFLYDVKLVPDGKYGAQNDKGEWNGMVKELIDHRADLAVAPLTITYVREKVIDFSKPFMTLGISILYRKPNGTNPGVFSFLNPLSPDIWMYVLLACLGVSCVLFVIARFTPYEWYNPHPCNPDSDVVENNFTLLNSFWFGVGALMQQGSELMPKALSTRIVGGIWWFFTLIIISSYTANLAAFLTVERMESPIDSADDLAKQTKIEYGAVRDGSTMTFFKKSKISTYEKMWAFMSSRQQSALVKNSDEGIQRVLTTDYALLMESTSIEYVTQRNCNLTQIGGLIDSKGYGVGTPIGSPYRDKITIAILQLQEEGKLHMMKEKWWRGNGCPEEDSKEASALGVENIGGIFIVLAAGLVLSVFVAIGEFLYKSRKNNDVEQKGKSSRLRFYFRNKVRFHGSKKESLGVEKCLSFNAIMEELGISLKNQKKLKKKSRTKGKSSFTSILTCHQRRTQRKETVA
Chain of Glutamate receptor ionotropic, kainate 1 (Homo sapiens) (P39086 whole entry): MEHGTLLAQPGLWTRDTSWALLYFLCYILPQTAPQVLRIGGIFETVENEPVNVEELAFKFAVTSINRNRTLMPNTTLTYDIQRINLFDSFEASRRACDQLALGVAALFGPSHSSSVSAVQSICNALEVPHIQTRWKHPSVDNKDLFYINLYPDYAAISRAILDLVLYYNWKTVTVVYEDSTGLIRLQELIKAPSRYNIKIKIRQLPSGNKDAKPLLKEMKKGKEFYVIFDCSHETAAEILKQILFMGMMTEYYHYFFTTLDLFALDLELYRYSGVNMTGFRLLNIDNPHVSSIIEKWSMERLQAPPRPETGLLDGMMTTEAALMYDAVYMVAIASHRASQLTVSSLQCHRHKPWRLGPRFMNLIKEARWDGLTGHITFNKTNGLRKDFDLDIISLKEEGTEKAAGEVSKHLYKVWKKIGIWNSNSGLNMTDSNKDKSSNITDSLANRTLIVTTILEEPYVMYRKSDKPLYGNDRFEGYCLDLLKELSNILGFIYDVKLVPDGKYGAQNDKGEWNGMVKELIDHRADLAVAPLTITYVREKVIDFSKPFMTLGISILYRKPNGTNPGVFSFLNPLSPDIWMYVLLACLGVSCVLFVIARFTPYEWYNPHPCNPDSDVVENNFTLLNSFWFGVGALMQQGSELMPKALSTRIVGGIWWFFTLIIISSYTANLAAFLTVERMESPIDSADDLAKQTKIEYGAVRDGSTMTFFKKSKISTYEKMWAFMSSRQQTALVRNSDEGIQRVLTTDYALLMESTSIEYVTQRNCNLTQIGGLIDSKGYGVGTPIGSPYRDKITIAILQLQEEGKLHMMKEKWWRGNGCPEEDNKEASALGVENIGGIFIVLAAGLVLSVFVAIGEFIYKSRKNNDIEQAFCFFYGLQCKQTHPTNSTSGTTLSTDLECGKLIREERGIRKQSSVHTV
Chain of Metabotropic glutamate receptor 1 (Rattus norvegicus) (P23385 19-1199 limits assumed): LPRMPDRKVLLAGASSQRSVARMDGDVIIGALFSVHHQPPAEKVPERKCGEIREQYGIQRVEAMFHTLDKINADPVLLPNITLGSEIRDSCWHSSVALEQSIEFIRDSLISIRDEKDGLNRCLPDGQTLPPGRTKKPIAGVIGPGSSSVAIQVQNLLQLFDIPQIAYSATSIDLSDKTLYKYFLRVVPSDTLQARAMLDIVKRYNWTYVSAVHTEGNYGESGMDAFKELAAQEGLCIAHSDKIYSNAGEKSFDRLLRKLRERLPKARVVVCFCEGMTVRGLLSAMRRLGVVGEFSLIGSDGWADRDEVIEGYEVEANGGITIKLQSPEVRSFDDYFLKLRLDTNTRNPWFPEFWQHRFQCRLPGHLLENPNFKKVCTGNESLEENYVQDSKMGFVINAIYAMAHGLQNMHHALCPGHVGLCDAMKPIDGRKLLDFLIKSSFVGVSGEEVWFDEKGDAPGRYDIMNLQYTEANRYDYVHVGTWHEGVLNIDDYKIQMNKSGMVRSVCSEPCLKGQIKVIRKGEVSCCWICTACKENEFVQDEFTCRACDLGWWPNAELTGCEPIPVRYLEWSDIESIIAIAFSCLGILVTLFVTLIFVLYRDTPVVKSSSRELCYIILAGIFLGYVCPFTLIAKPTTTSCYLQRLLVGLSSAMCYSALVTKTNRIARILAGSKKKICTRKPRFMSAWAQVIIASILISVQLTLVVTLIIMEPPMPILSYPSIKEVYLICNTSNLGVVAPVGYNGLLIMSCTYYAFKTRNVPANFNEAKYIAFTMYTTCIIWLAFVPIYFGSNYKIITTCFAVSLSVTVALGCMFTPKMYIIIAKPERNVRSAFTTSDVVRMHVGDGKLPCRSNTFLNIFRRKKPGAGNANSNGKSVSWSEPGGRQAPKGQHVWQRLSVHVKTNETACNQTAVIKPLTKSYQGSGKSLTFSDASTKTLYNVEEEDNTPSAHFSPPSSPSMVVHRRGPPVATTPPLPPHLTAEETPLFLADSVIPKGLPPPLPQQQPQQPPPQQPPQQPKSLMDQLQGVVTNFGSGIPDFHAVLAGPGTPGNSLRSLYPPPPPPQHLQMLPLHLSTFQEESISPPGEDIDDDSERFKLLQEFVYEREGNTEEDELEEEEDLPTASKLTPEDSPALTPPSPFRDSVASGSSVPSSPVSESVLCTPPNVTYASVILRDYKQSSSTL

Compound	IC50 [2] [µM]	Kd [6] [µM]	IC50 [8] [µM]	other results
NS(=O)(=O)c1cccc2c1c([N+](=O)[O-])cc1nc(O)c(O)nc12 [NBQX]	135	–	–	IC50 [12]: 28 µM
N[C@@H](Cn1ccc(=O)n(Cc2ccccc2C(=O)O)c1=O)C(=O)O	> 300	–	106	Kb [3]: 1 µM; Kb [12]: 0.8 µM; IC50 (Glutamate receptor 2): > 300 µM; Kb [5]: 0.6 µM; IC50 [9]: > 300 µM
N[C@@H](Cn1ccc(=O)n(Cc2ccoc2C(=O)O)c1=O)C(=O)O	–	1.88	11.7	–
N#Cc1cc2c(cc1[N+](=O)[O-])=NC(=O)C(=O)N=2	–	1.38	–	–
N[C@@H](Cn1cc(C(F)(F)F)c(=O)n(Cc2ccsc2C(=O)O)c1=O)C(=O)O	–	0.055	55.3	–
N[C@@H](Cn1cc(Br)c(=O)n(Cc2ccsc2C(=O)O)c1=O)C(=O)O	–	0.025	42.9	–
Cc1cn(C[C@H](N)C(=O)O)c(=O)n(Cc2cc(-c3ccccc3)sc2C(=O)O)c1=O	> 100	0.012	16.6	Kb [3]: 0.005 µM; Activity [13]: inactive; IC50 (Glutamate receptor 2): > 100 µM; Activity [14]: inactive; Kb [5]: 0.007 µM; IC50 [9]: > 100 µM; Activity [15]: inactive; Kd [10]: 108 µM
N[C@@H](Cn1ccc(=O)n(Cc2ccsc2C(=O)O)c1=O)C(=O)O	> 100	0.105	31.2	Kb [3]: 0.18 µM; Kb [12]: 0.12 µM; IC50 (Glutamate receptor 2): > 100 µM; Kb [5]: 0.12 µM; IC50 [9]: > 100 µM; Kd [10]: 71.4 µM

Second part, led by results:

IC50 [2] [µM]	Kd [6] [µM]	IC50 [8] [µM]	Compound	other results
> 100	0.018	16.2	Cc1cn(C[C@H](N)C(=O)O)c(=O)n(Cc2ccsc2C(=O)O)c1=O	Activity [1]: inactive; Kb [3]: 0.008 µM; Activity [4]: inactive; IC50 (Glutamate receptor 2): > 100 µM; Kb [5]: 0.01 µM; Activity [7]: inactive; IC50 [9]: > 100 µM; Kd [10]: 83.4 µM; inhibition at 100 µM [11]: 27%
–	0.358	18.5	N[C@@H](Cn1cc(F)c(=O)n(Cc2ccccc2C(=O)O)c1=O)C(=O)O	–
–	0.102	63.9	N[C@@H](Cn1cc(Br)c(=O)n(Cc2ccccc2C(=O)O)c1=O)C(=O)O	–
–	0.023	51.2	Cc1cn(C[C@H](N)C(=O)O)c(=O)n(Cc2ccccc2C(=O)O)c1=O	–
–	0.08	25.1	Cc1cn(C[C@H](N)C(=O)O)c(=O)n(Cc2ccoc2C(=O)O)c1=O	–
–	0.01	2.8	Cc1cn(C[C@H](N)C(=O)O)c(=O)n(Cc2c(C(=O)O)sc(Br)c2Br)c1=O	–
–	–	74.1	N[C@@H](Cn1cc(I)c(=O)n(Cc2ccccc2C(=O)O)c1=O)C(=O)O	–
